Experimental data reported in the RNAGym collection of RNA variant scans (doi:10.1126/science.aae0568).
Variants at the floor of the assay were thinned out.

B1: tRNA (parent)
chain: GUUCCGUUGGCGUAAUGGUAACGCGUCUCCCUCCUAAGGAGAAGACUGCGGGUUCGAGUCCCGUACGGAACG

Variants of: B1
Test: yeast fitness relative to wild type (ratio to wild type); higher = fitter; tRNA-Arg(CCU), competitive growth, 37 C, YPD
How it was run: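 Amplicons of the tRNA-Arg(CCU) gene were sequenced, 100-nucleotide paired-end, from the start population and from each end population of a pooled yeast competition. The competition, in six parallel replicates, lasted 24 hours in YPD at 37°C. Fitness relative to wild type was calculated from changes in genotype frequencies. Genotypes had to have ≥ 100 starting reads, and estimates < 0.5 were set to 0.5.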

Row | Variant | yeast fitness
1 | GGUCCGUUGGCGUAAUGGUAGCGCGUCUCCCUCCUAAGGAGAAGACUGCGGGUUCGAGUCCCGUACGGCACG [U2G A21G A69C] | 0.501
2 | GGUACGUUGGCGUAAUGGUAAUGCGUCGCCCUCCUAAGGAGUAGACUGCGGGUUCGAGUCCCGUACGGAACG [U2G C4A C22U U28G A42U] | ≤ 0.5
3 | GGUCCGUUGGCGUAAUGGUAACGCGUCUCCCUCCUAAGGAGAAGUCUGCGGGUUCGAGUCCCGUAUAGAACG [U2G A45U C66U G67A] | ≤ 0.5
4 | GGUACGUUGGCGUAAUGGUAAUGCGUCGCCCUCCUAAGGAGUAGACUGCGGGUUCGAGUCCCGCACGGAACG [U2G C4A C22U U28G A42U U64C] | ≤ 0.5
5 | GGUCCGUUGGCGUAAUGGUAACGCGUCUCCCUCCUACGGAGAAGACUGCGGGUUCGAGUCCCGUACGGAACG [U2G A37C] | 0.585
6 | GGUCCGUUGGCGUAAUGGUAACGCGUCUCCCUCCUGAGGUGAUGACUGCGGGUUCGAGUCCCGUAAGGAACG [U2G A36G A40U A43U C66A] | ≤ 0.5
7 | GGUACGUUGGCGUAACGGUAACGCGUCUCCCUCCUAAGGAGAAGACUGCGGGUUCGAGUCGCGUACGCAACG [U2G C4A U16C C61G G68C] | ≤ 0.5
8 | GGUCCGUUGGCGUAAUGGUAACGCGUCUCCCUCCUGAGGUGAUGACUGCGGGUUCGAGUCCCGUACGGAACG [U2G A36G A40U A43U] | ≤ 0.5
9 | GGUGCGUUGGCGUAAUGGUAACGCGUCUCCAUCCUACGGAGAAGACUGCGGGUUCGAGUCCCGUACGGAACG [U2G C4G C31A A37C] | ≤ 0.5
10 | GGUCCGUUGGCGUAAUGGUAACGCGUCUCCCUCCUAAGGAGAAGCCUGCGGGUUCGAGUCUCGUACGGAACG [U2G A45C C61U] | 0.615
11 | GGUCCGUUGGCGUAAUGGUAACGCGUCUCCCUCCUAAGGCGAAGACUGCGGGUUCGAGUCCCGUACGGAACG [U2G A40C] | 0.698
12 | GGUCCGUUGGCGUAAUGGUAACGCGUCUCCCUCCUAAGGUGAAGACUGCGGGUUCGAGUCCCGUACGGAACG [U2G A40U] | 0.813
13 | GGUCCGUUGGCGUAAUGGUAACGCGUCUCCCUCCUAAGGGGAAGACUGCGGGUUCGAGUCCCGUACGGAACG [U2G A40G] | 0.803
14 | GGUCCGUUGGCGUAAUGGUAACGCGUCUCCCUCCUAAGGUGAAGACUGCGGGUUUGAGUCCCGUACGGAACG [U2G A40U C55U] | ≤ 0.5
15 | GGUCCGUUGGCGUAAUGGUAGCGCGUCUCCCCCCUAAGGAGAAGACUGCGGGUUCGAGGCCCGUAUGGACCG [U2G A21G U32C U59G C66U A70C] | ≤ 0.5
16 | GGUUCGGUGGGGUACUGAUAACGCGUCUCCCUCCUAAGGAGAAGACUGCGGGUUUGAGUCCCGUACGGAACG [U2G C4U U7G C11G A15C G18A C55U] | 0.75
17 | GGUCCGUUGGCGUAAUGGUAACGCGUCUCCCUCCUUAGGAGAAGACUGCGGGUUCGAAUCCCGUACGGAACG [U2G A36U G58A] | ≤ 0.5
18 | GGUCCGUUGGCGUAAUGGUAACGCGUCUCCCUCCUAAGGUGAAGACUGCGGGUUUGAGUCCCGUACGGUACG [U2G A40U C55U A69U] | ≤ 0.5
19 | GGUCCGUUGGCGUAAUGGUAACGCGUCUCCCUCCUAAGGAGAAGUCUGUGGGUUCGAGUCGCGUACGGAACG [U2G A45U C49U C61G] | ≤ 0.5

Row | Variant | yeast fitness
20 | GGUCCGUUGGCGUAAUGGUAACGCGUCUCCCUCCUUAGGAGAAGACUGCGGGUUCGAGUCCCGUACGCAACG [U2G A36U G68C] | 0.605
21 | GGUCCGUUGGCGUAAUGGUAACGCGUCUCCCUCCUAAGGAGUAGACUGCGGGUUCGAGUCCCGUACGGAUCG [U2G A42U A70U] | 0.539
22 | GGUUCGUUGGCGUAAUGGUAACGCGUCUCCCUCCUAAGGAGAAGACUGCGGGUUUGAGUCCCGUACGGAACG [U2G C4U C55U] | 0.679
23 | GGUCCGUUGGCGUAAUGGUAACGCGUCUCCCUCCUACGGAGAAGACUGCGAGUUCGAGUCCCGUACGGAACG [U2G A37C G51A] | ≤ 0.5
24 | GGUCCGUUGGCGUAAUGGUAACGCGUCUCCCUCCUAAGGAGAAGGCUGCGGGUUCGAGUCCCGUCCGGAACG [U2G A45G A65C] | ≤ 0.5
25 | GGUCCGUUGGCGUAAUGGUAUCGCGUCUCCCUCCUAAGGAGAAGACUGCGGGUUCGAGUCCCGUACCGAACG [U2G A21U G67C] | ≤ 0.5
26 | GGUGCGUUGGCGUAAUGGUACCGCGUCUCCCUCCUAAGGAGAAGACUGCGGGUUCGAGUCCCGUACGGCACG [U2G C4G A21C A69C] | ≤ 0.5
27 | GGUCCGUUGGCGUAAUGGUAACGCGUCUCCCUCCUAAGGAGAAGACUGCGGGUUCGAGUCCCGUACGGGACG [U2G A69G] | 0.975
28 | GGUCCGUUGGCGUAAUGGUAACGCGUCUCCCUCCUAAGGAGAAGACUGCGGGUUCGAGUCCCGUACGGUACG [U2G A69U] | 0.743
29 | GGUCCGUUGGCGUAAUGGUAACGCGUCUCCCUCCUAAGGAGAAGACUGCGGGUUCGAGUCCCGUACGGCACG [U2G A69C] | 0.93
30 | GGUCCGUUGGCGUAAUGGUAACGCGUCUCCCUCCUAAGGAGUAGACUGCGGGUUCGAGUCCCGGACGGAACG [U2G A42U U64G] | ≤ 0.5
31 | GGUCCGUUGGCGUAAUGGUAACGCGUCUCCCUCCUAAGGAGUAGACUGCGGGUUCGAGUCCCGCACGGAACG [U2G A42U U64C] | ≤ 0.5
32 | GGUUCGUUGGCGUAAUGGUAACGCGUCUCCCUCCUAAGGAGAAGACUGCGGGUUCGAGUCAUGUUCGGAACG [U2G C4U C61A C62U A65U] | 0.521
33 | GGUCCGUUGGCGUAAUGGUAACGCGUCUCCCUCCUGAGGUGAUGACUGCGGGUUCCUGUCCCGUACGGAACG [U2G A36G A40U A43U G56C A57U] | ≤ 0.5
34 | GGUCCGUUGGCGUAAUGGUAACGCGUCUCCCUCCUAAGGCCUAGACUGCGGGUUCGAGUCCCGUACGGAACG [U2G A40C G41C A42U] | ≤ 0.5
35 | GGUCCGUUGGCGUAAUGGUAACGCGUCUCCCUCCUAAGGAGAAGACUGCGGGUUCGAGUCCCGUACGGACCG [U2G A70C] | 0.836
36 | GGUUCGUUGGCGUAAUGGUAACGCGUCUCCCUCCUUAGGAGAAGACUGCGGGUUCGAGUCCCGUACGGAACG [U2G C4U A36U] | 0.587
37 | GGUCCGUUGGCGUAAUGGUAACGCGUCUCCCUCCUAAGGAGAAGACUGCGGGUUCGAGUCCCGUACGGCGCG [U2G A69C A70G] | 0.57
